Source: ChEMBL document CHEMBL1143691, “Unusual naphthoquinone derivatives from the twigs of Avicennia marina” (2007)
In brackets after ≈: the same amount, converted by molar mass.

Experiments:
Type in all cases: functional
[1] = tested on: L929; test: Antiproliferative activity against mouse L929 cells
[2] = tested on: HeLa; test: Cytotoxicity against human HeLa cells
How it was run: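 Cytotoxicity in HeLa human cervix carcinoma cells (DSM ACC 57). Reported as CC50, the concentration that kills 50% of treated cells.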

[3] = tested on: K562; test: Antiproliferative activity against human K562 cells
[4] = tested on: Staphylococcus aureus; test: Antimicrobial activity against methicillin-resistant Staphylococcus aureus 134/93 by micro-broth dilution method
How it was run: (§1)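 MIC determined by microbroth dilution following NCCLS (National Committee for Clinical Laboratory Standards) guidelines. Each value is the mean of three independent experiments.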

[5] = tested on: Mycolicibacterium smegmatis; test: Antimicrobial activity against Mycobacterium smegmatis SG 987 by microbroth dilution method
How it was run: (§2)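 MIC by microbroth dilution following National Committee for Clinical Laboratory Standards guidelines; values are the mean of three independent experiments. Ciprofloxacin served as the antibacterial reference and amphotericin B as the antifungal reference.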

[6] = tested on: Mycolicibacterium vaccae; test: Antimicrobial activity against Mycobacterium vaccae IMET 10670 by microbroth dilution method; how it was run: as §2
[7] = tested on: Mycolicibacterium aurum; test: Antimicrobial activity against Mycobacterium aurum SB 66 by micro-broth dilution method; how it was run: as §2
[8] = tested on: Enterococcus faecalis; test: Antimicrobial activity against vancomycin-resistant Enterococcus faecalis 1528 by micro-broth dilution method; how it was run: as §1
[9] = tested on: Mycolicibacterium fortuitum; test: Antimicrobial activity against Mycobacterium fortuitum B by micro-broth dilution method; how it was run: as §2
[10] = tested on: Candida albicans; test: Antimicrobial activity against Candida albicans BMSY 212 by micro-broth dilution method; how it was run: as §2

| SMILES | GI50 [1] | CC50 [2] | GI50 [3] | MIC [4] | MIC [5] | MIC [6] | MIC [7] | MIC [8] | MIC [9] | MIC [10] |
| --- | --- | --- | --- | --- | --- | --- | --- | --- | --- | --- |
| COc1c2c(c(OC)c3ccccc13)[C@H](O)[C@@H](C(C)(C)O)O2 [AVICENOL A] | > 10 µg/mL | > 10 µg/mL | > 10 µg/mL | – | – | – | – | – | – | – |
| O=C(O)c1cn(C2CC2)c2cc(N3CCNCC3)c(F)cc2c1=O [CIPROFLOXACIN] | – | – | – | 12.5 µg/mL (≈ 37.7 µM) | 0.4 µg/mL (≈ 1.21 µM) | 0.2 µg/mL (≈ 0.604 µM) | < 0.05 µg/mL | 0.8 µg/mL (≈ 2.41 µM) | 0.2 µg/mL (≈ 0.604 µM) | – |
| COC(=O)c1ccccc1/C(OC)=C1/C[C@@H](C(C)(C)O)OC1=O [AVICENNONE A] | > 10 µg/mL | > 10 µg/mL | > 10 µg/mL | – | – | – | – | – | – | – |
| CC(C)(O)[C@H]1OC2=C(C(=O)c3ccccc3C2=O)[C@@H]1O [AVICEQUINONE A] | – | – | – | 6.25 µg/mL (≈ 22.8 µM) | 12.5 µg/mL (≈ 45.6 µM) | 12.5 µg/mL (≈ 45.6 µM) | 12.5 µg/mL (≈ 45.6 µM) | 50 µg/mL (≈ 182 µM) | 12.5 µg/mL (≈ 45.6 µM) | 12.5 µg/mL (≈ 45.6 µM) |
| COc1c2c(c(OC)c3ccccc13)O[C@H](C(C)(C)O)C2 [AVICENOL C] | > 10 µg/mL | > 10 µg/mL | > 10 µg/mL | – | – | – | – | – | – | – |
| CC(=O)O[C@H]1C(=O)[C@@]2(C)[C@H]([C@H](OC(=O)c3ccccc3)[C@]3(O)C[C@H](OC(=O)[C@H](O)[C@@H](NC(=O)c4ccccc4)c4ccccc4)C(C)=C1C3(C)C)[C@]1(OC(C)=O)CO[C@@H]1C[C@@H]2O [PACLITAXEL] | 0.1 µg/mL (≈ 0.117 µM) | 0.01 µg/mL (≈ 0.0117 µM) | 0.01 µg/mL (≈ 0.0117 µM) | – | – | – | – | – | – | – |
| CC(C)(O)c1cc2c(o1)C(=O)c1ccccc1C2=O [AVICEQUINONE C] | 0.8 µg/mL (≈ 3.12 µM) | 3.2 µg/mL (≈ 12.5 µM) | 1.1 µg/mL (≈ 4.29 µM) | 6.25 µg/mL (≈ 24.4 µM) | 6.25 µg/mL (≈ 24.4 µM) | 6.25 µg/mL (≈ 24.4 µM) | 6.25 µg/mL (≈ 24.4 µM) | 50 µg/mL (≈ 195 µM) | 12.5 µg/mL (≈ 48.8 µM) | 12.5 µg/mL (≈ 48.8 µM) |
| CC(C)(O)[C@@H]1CC2=C(O1)C(=O)c1ccccc1C2=O [STENOCARPOQUINONE B] | 1.2 µg/mL (≈ 4.65 µM) | 4.3 µg/mL (≈ 16.6 µM) | 0.2 µg/mL (≈ 0.774 µM) | 12.5 µg/mL (≈ 48.4 µM) | 12.5 µg/mL (≈ 48.4 µM) | 6.25 µg/mL (≈ 24.2 µM) | 12.5 µg/mL (≈ 48.4 µM) | 25 µg/mL (≈ 96.8 µM) | 25 µg/mL (≈ 96.8 µM) | 12.5 µg/mL (≈ 48.4 µM) |
| C[C@@H]1[C@H](O)[C@@H](C)/C=C/C=C/C=C/C=C/C=C/C=C/C=C/[C@H](O[C@@H]2O[C@H](C)[C@@H](O)[C@H](N)[C@@H]2O)C[C@@H]2O[C@](O)(C[C@@H](O)C[C@@H](O)[C@H](O)CC[C@@H](O)C[C@@H](O)CC(=O)O[C@H]1C)C[C@H](O)[C@H]2C(=O)O [AMPHOTERICIN B] | – | – | – | – | – | – | – | – | – | < 0.05 µg/mL |
